Measured values from different studies.
Compare with care: the assays were run in different laboratories.
Target: RAC-beta serine/threonine-protein kinase (AKT2, Homo sapiens, UniProt P31751)

Structure (SMILES)	test	setting	measurement	value
CC(C)c1ccc(NC(=O)c2cccs2)c(-c2nc3ccccc3[nH]c2=O)c1	enzyme activity, inhibitor	1 µM	activity vs control	102%
CN(c1ncccc1CNc1nc(Nc2ccc3c(c2)CC(=O)N3)ncc1C(F)(F)F)S(C)(=O)=O	enzyme activity, inhibitor	1 µM	inhibition	1.6%
C[C@H](c1cccc(C#N)c1)n1cc(Cl)cc(C(N)=O)c1=N	cell-free assay, competition with immobilised ligand	1 µM	remaining binding	100%
COc1cc(Cl)c(C(=O)N[C@@H](CN[C@H]2CC[C@@H](N)CC2)Cc2ccc(C#N)cc2)cc1-c1ccc(CN[C@H](C)c2ccc(C)cc2)o1	enzyme activity, inhibitor	1 µM	remaining activity	65%
Nc1ncnc2occ(-c3ccc(NC(=O)Nc4cc(C(F)(F)F)ccc4F)cc3)c12	cell-free assay, inhibitor	20 µM	remaining signal	95%
Cn1c(=O)n(-c2ccc(C(C)(C)C#N)cc2)c2c3cc(-c4cnc5ccccc5c4)ccc3ncc21	enzyme activity, inhibitor	10 µM	remaining activity	106%
O=C(Nc1cc(-c2ccc(Cl)cc2)[nH]n1)C1CCCCC1	enzyme activity, inhibitor	10 µM	activity vs control	75%
c1ccc(N2CCN(Cc3nc4ccccc4[nH]3)CC2)nc1	binding, competition with immobilised ligand	1 µM	remaining binding	100%
Cc1ccc(C(=O)NCc2ccsc2)cc1C#Cc1cn(C(C)C)c2ncnc(N)c12	enzyme activity, inhibitor	1 µM	activity vs control	99%
CCCS(=O)(=O)Nc1ccc(F)c(C(=O)c2c[nH]c3ncc(-c4ccc(Cl)cc4)cc23)c1F	enzyme activity, inhibitor	1 µM	inhibition	< 10%
O=S(=O)(NC1CCC(c2cc(F)ccc2F)(S(=O)(=O)c2ccc(Cl)cc2)CC1)C(F)(F)F (stereo not drawn)	cell-free assay, competition with immobilised ligand	1 µM	remaining binding	99%
Nc1nc(Nc2ccccc2)sc1C(=O)c1c(F)cccc1F	enzyme activity, inhibitor	10 µM	remaining activity	85%
CCC(=O)N[C@H]1CC[C@@H](C(=O)N(C)c2ccc(-c3nc4ccccc4o3)cc2)C1	cell-free assay, competition with immobilised ligand	1 µM	remaining binding	89%
Cc1ccc(Nc2nccc(N(C)c3ccc4c(C)n(C)nc4c3)n2)cc1S(N)(=O)=O	enzyme activity, inhibitor	0.5 µM	remaining activity	107%
CSc1cccnc1N1CCN(Cc2nc3ccccc3[nH]2)CC1	cell-free assay, competition with immobilised ligand	1 µM	remaining binding	98%
N#CCCc1ccc2c(c1)-c1[nH]c3ccc([N+](=O)[O-])cc3c1CC(=O)N2	cell-free assay	0.5 µM	remaining signal	100%
O=C(N[C@H]1CCCCC/C=C\C2C[C@@]2(C(=O)O)NC(=O)[C@@H]2C[C@@H](Oc3ccncc3)CN2C1=O)OC1CCCC1 (stereo partly drawn)	binding, competition with immobilised ligand	1 µM	remaining binding	85%
COc1cc(Nc2cnc(C#N)c(O[C@H](C)CN(C)C)n2)ncc1-c1cnn(C)c1	enzyme activity, inhibitor, radiometric	10 µM	remaining activity	67%
CC(=O)N1CCC(c2ccc(C(=O)NC3=NCCN3)cc2C(F)(F)F)CC1	cell-free assay, competition with immobilised ligand	1 µM	remaining binding	91%
Cc1sc(C(=O)NC2COC2)cc1-n1cc(NC(=O)Nc2c(F)cccc2Cl)cn1	enzyme activity, inhibitor	10 µM	remaining activity	88.9%
Oc1cccc(-c2nc(N3CCOCC3)c3oc4ncccc4c3n2)c1	cell-free assay	0.5 µM	remaining signal	99.1%
CCN(CC)c1ccc(C2=NNC(=O)CC2C)cc1[N+](=O)[O-] (stereo not drawn)	enzyme activity, inhibitor	10 µM	remaining activity	101%
C[C@@]1(Cc2ccc(C#N)cc2)C(=O)N(c2cc(Cl)cc(Cl)c2)c2ncc(C(=O)NC3(c4nc(C5CCC5)no4)CC3)n21	cell-free assay, competition with immobilised ligand	1 µM	remaining binding	100%
CC(C)(C)c1nc2c(s1)c1nc(N)ncc1c1ccc(NS(=O)(=O)c3c(F)cccc3F)c(F)c12	enzyme activity, inhibitor, radiometric	1 µM	remaining activity	114%
Cc1ccc(NC(=O)c2ccc(C)c(C(F)(F)F)c2)cc1C#Cc1nn(C2CCC(O)CC2)c2ncnc(N)c12 (stereo not drawn)	cell-free assay	10 µM	remaining signal	127%
O=C1Nc2ccc(Cl)cc2C1=Cc1cc(Cl)c(O)c(Cl)c1	cell-free assay	0.5 µM	remaining signal	93.9%
Oc1cccc(-c2nc(N3CCOCC3)c3oc4ncccc4c3n2)c1	enzyme activity, inhibitor	10 µM	remaining activity	114%
CN1CC(Oc2cnc(C#N)cc2-c2ccn3nc(NC(=O)C4CC4)cc3c2)C1	enzyme activity, inhibitor	1 µM	inhibition	-3%
CCCOc1ccc(OC)c(F)c1C(=O)c1ccc(C(=O)N[C@@H]2CNC[C@H]2NC(=O)c2ccc3[nH]ncc3c2)cc1	enzyme activity, inhibitor	10 µM	remaining activity	49%
COc1cc2ncnc(Nc3ccc(Oc4ccccc4)c(C)c3C)c2cc1OC	enzyme activity, inhibitor	1 µM	inhibition	1%
